# Only some compounds are listed: those with a hit (about 2.1% of all), similar ones and a draw of the others.
# hK5 inh – human KLK5 protease inhibitors, primary screen, biochemical, 1536-well; recombinant hK5, fluorogenic AMC substrate cleavage; inhibition, % at 5 µM; actives 0.59% (n = 210,000); AID 873, 2007;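 active means inhibition of 40% or more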;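 further: 0% = enzyme controls without compound and 100% = no-enzyme blanks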
# Target sequence (Q9Y337 67-293 limits assumed): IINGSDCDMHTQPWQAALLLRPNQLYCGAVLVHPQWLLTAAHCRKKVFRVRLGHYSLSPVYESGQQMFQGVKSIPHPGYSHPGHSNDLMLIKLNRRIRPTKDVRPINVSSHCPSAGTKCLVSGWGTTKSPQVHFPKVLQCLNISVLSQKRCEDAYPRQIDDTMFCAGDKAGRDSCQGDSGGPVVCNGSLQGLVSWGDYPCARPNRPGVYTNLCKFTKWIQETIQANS
# EP2 antag – human EP2 receptor antagonists, primary screen, TR-FRET cAMP, C6 glioma cells; actives 0.52% (n = 260,000); C6 glioma cells expressing human EP2; cells stimulated with saturating PGE2; inhibition, % at 25 µM; Prostaglandin E2 receptor EP2 subtype (Homo sapiens), P43116;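 active means percent inhibition above 40 after rounding to a whole number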;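 further: rat C6 glioma host cells with rolipram phosphodiesterase inhibitor present; the protocol text gives 20 µM as final concentration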
# Target sequence (P43116 whole entry, looked up): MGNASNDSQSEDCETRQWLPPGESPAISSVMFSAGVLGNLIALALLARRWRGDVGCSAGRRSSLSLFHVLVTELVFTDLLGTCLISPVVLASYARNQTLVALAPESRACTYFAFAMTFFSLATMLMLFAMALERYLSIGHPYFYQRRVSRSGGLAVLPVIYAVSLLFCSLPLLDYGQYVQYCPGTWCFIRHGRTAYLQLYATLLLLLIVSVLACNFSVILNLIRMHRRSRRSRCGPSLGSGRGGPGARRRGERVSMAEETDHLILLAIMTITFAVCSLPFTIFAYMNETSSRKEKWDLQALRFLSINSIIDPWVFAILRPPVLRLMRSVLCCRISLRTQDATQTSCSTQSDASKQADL
# thrombin 1536 – human alpha-thrombin inhibitors, primary screen, counter-screen for coagulation protease inhibitor project, biochemical, 1536-well, fluorogenic AMC substrate; Prothrombin (Homo sapiens), P00734; Boc-VPR-AMC fluorogenic substrate cleavage; inhibition, % at 5 µM; actives 0.26% (n = 220,000); AID 1046, 2008;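 active means inhibition at or above 40%; inactive means inhibition below 40%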;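 further: 0% = enzyme with no compound and 100% = wells without enzyme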
#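 System: human alpha-thrombin protein; Compound dosing: one concentration per compound, 5 µM, with 0.2% DMSO; Timing: reaction at room temperature; Technique: AMC fluorescence, 355/460 nm; Controls: enzyme without compound as high, wells lacking enzyme as low.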
# FXIa inh – human FXIa protease inhibitors, primary screen, biochemical, 1536-well; Coagulation factor XI (Homo sapiens), P03951; purified FXIa, Boc-Glu-Ala-Arg-AMC fluorogenic substrate; inhibition, % at 5 µM; actives 0.14% (n = 220,000); AID 798, 2007;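 active means inhibition of at least 40%; inactive means inhibition below 40%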;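 further: fluorescence of freed AMC excited at 355 nm; 0% = enzyme without compound and 100% = no enzyme blank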
# EP2 mod – EP2 receptor modulators, cAMP readout, primary screen, cell-based, HTRF cAMP, PGE2 stimulation; actives 0.83% (n = 260,000); induction, % at 25 µM; EP2-expressing cells, cAMP HTRF FRET, PGE2 co-stimulation; Prostaglandin E2 receptor EP2 subtype (Homo sapiens), P43116;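 active means compounds whose cAMP rise, as percent of the full-agonist control response, exceeds 60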;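 further: rat C6 glioma line stably carrying human EP2 under a CMV promoter; the protocol text gives 20 µM as final concentration; 100% = response of wells given 1 µM PGE2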
# FXIIa inh 1536 – human FXIIa protease inhibitors, primary screen, biochemical, 1536-well; purified FXIIa, Boc-QGR-AMC fluorogenic substrate, 2 h; inhibition, % at 5 µM; actives 0.3% (n = 220,000); AID 800, 2007; in the data active means inhibition above about 40%;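 further: 0% = enzyme with no compound and 100% = blank without enzyme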
# EP2 confirm – cAMP induction in EP2, EP4, beta2-AR and parental cells, confirmation, counter-screen for EP2 modulator project, cell-based, five parallel assays, C6 glioma, HEK293; shares compounds with EP2 mod; cAMP HTRF induction; plus low (about EC15) PGE2 agonist; calls only at 20 µM (by protocol); actives 47% (n = 1,300); AID 1080, 2008;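 active means cAMP induction above 50% in the main assay while under 30% in all four parallel counter assays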;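 further: rat C6 glioma cells stably expressing human EP2 receptor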
# * hit, by the source's call; i = inactive; . = no result given; + = active, no number; ! = not active in a repeat.
SMILES,hK5 inh,EP2 antag,thrombin 1536,FXIa inh,EP2 mod,FXIIa inh 1536,EP2 confirm
COc1ccc(C2(NC(=O)Cc3nn(C)c(=O)c4ccccc34)CCCCC2)cc1,.,.,.,.,-34,.,.
COc1ccc2cc(C)c3nn(CCN4CCCCC4)c(=O)n3c2c1,.,.,.,.,-5,.,.
CC(C)(C)OC(=O)N1CC=C2C(C#N)=C(N)C(C#N)(C#N)C(c3ccc(F)c(F)c3)C2C1 (stereo unspecified),.,10,.,.,-19,.,.
O=C(Nc1ccccc1N1CCCCC1)c1ccc(F)cc1,-3,6,-7,-6,66*,2,+
CCOc1ccc(C2=Nn3c(nnc3-c3ccccc3OC)SC2)cc1,18,7,6,5,74*,18,+
CCOC(=O)c1c(N)sc2c1CCC(CC)C2 (stereo unspecified),-11,11,-4,-4,66*,9,i
CCNC(=S)N(Cc1ccccc1)Cc1cc2ccc(OC)cc2[nH]c1=O,.,10,.,.,-62,.,.
Cc1ccc(SCC(=O)N2CCOCC2)cc1,-18,11,2,1,18,10,.
COc1c(Cl)cc(Cl)cc1C(=O)n1nc(C)cc1C,2,8,1,5,74*,9,i
COc1cc(CCC(=O)OCC(=O)Nc2ccccc2C(C)C)cc(OC)c1OC,-1,7,1,7,8,8,.
FC(F)(F)c1cc(-c2ccccc2)nc2nc(N3CCOCC3)sc12,-11,10,0,-5,67*,6,+
CCOC(=O)c1sc(NC(=O)CN2C(=O)c3cccc4cccc(c34)C2=O)nc1C,6,-3,0,4,66*,14,i
O=C(c1ccc(Cl)c(Cl)c1)N1CCC(O)(c2ccccn2)CC1,.,.,.,.,-43,.,.
NC(=O)c1ccc(N2CCCC2)c(NC(=O)c2ncoc2-c2cccs2)c1,.,13,.,.,-52,.,.
CCOC(=O)c1cnc(SC)nc1Sc1ccccc1Cl,-5,7,-3,-2,73*,5,i
CSc1nc(Oc2ccccc2)c2sccc2n1,-30,6,6,-17,66*,-3,+
CC(C)(C)c1ncc(C(=O)Nc2nnc(Cc3cccc(F)c3)s2)cn1,.,4,.,.,-64,.,.
CCc1c(C)nc2ccc(Br)cc2c1SCCC#N,-5,12,-7,-5,65*,-5,i
CC1CN(c2cc(-c3ccccc3)c3ccccc3n2)CC(C)O1 (stereo unspecified),-21,10,-3,-13,54,-15,.
CC1CCCC(C)N1C(=O)CN1CCC(c2ccc3c(c2)OCO3)CC1 (stereo unspecified),.,.,.,.,-12,.,.
CC1=NN(c2nc(-c3ccc(C)cc3)cs2)C(=O)C1N=Nc1ccc2ccccc2c1 (stereo unspecified),-39,11,-5,8,7,10,.
C=C1CCC2C(CC2(C)C)C(=C)CC/C1=N/O (stereo unspecified),.,15,.,.,55,.,i
CCNc1nc(NCC)nc(SCCOc2ccc(C)cc2)n1,-7,6,1,20,82*,26,+
CCOP(=O)(OCC)c1nc(-c2cccc3ccccc23)oc1N1CCCCC1,-54,7,-17,-15,69*,-46,+
COc1ccc(S(=O)(=O)NC(C)C(=O)Nc2ccccc2F)cc1 (stereo unspecified),-25,0,-3,-1,14,-1,.
SMILES,hK5 inh,EP2 antag,thrombin 1536,FXIa inh,EP2 mod,FXIIa inh 1536,EP2 confirm
CCCN1CCN(C(c2cc3cc(OC)ccc3[nH]c2=O)c2nnnn2C2CCCC2)CC1 (stereo unspecified),.,18,.,.,20,.,.
COc1ccc(C(=O)Nc2cccc(NC(C)=O)c2)cc1OC,0,6,2,7,28,14,.
S=c1[nH]nc(CSc2nc3ccccc3s2)n1Cc1ccccc1,-26,10,-12,-8,54,-16,i
N#CCSc1nc2ccccc2c(=O)n1C1CCCCC1,-18,12,0,-4,71*,6,+
O=C(N=c1ccn(-c2nc3ccccc3nc2NS(=O)(=O)c2ccc(Cl)cc2)cc1)c1ccccc1Cl,2,10,0,11,14,7,.
Cn1c(C(=O)N2CCCc3ccccc32)cc2sccc21,-8,9,1,4,66*,8,+
Cc1cccc(-c2nc(=S)c3c(n2Cc2ccco2)CCCC3)c1,2,7,0,0,66*,19,i
O=C(c1ccccc1)N1N=C(c2ccccc2)CC1c1ccccc1O (stereo unspecified),-9,6,-5,-6,85*,-1,+
CCN1CCN(C(=O)c2cc3sc4ccccc4c3s2)CC1,.,19,.,.,-114,.,.
CC1CCCN(C(=O)CSc2cnc3ccccc3n2)C1 (stereo unspecified),-26,16,2,-2,68*,10,i
CCSc1nc2sc3c(c2c(=O)n1CC)CC(C)(C)OC3,-3,6,0,0,52,8,i
O=C(CSc1nnc(Cc2ccccc2)n1Cc1ccco1)NC12CC3CC(CC(C3)C1)C2,-12,-3,-1,-10,63*,8,i
CCC1(CC)Cc2ccccc2-c2nc(NCCO)[nH]c(=O)c21,-19,16,-5,-2,69*!,-6,i
N#Cc1cn(-c2ccccc2)nc1-c1cc2ccccc2oc1=O,-25,8,2,-4,65*,-6,i
O=c1c2ccccc2c(-c2ccccc2)nn1Cc1c(Cl)cccc1Cl,-6,6,-2,1,85*,12,+
Cn1c(/C=C/N(Cc2ccccc2)c2ccccc2)c([N+](=O)[O-])c(=O)n(C)c1=O,4,5,-3,2,68*,11,+
Cc1nc(NC2CCN(CC(=O)Nc3ccccc3C(F)(F)F)CC2)[nH]c(=O)c1C,.,6,.,.,-12,.,.
O=C(O)CCSc1ccc2ccccc2n1,5,10,5,7,80*,17,i
